≈ marks a conversion by molar mass, not a printed value.
Experiments:
Rhizoctonia solani = test: Fungicidal activity against Rhizoctonia solani assessed as mycelial growth inhibition after 3 days; type: functional, organism-based
Outline: (§1)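 Mycelial agar discs (4 mm) placed on potato dextrose agar plates containing test compound and incubated at 25 °C. Pyricularia oryzae was incubated for 7 d and Rhizoctonia solani for 3 d.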

Blumeria hordei = test: Fungicidal activity against Blumeria graminis f. sp. hordei infested first-leaf stage of barley seedlings assessed as growth inhibition applied as spray after 10 days under green house conditions; type: functional; settings: 240 h
Pyricularia grisea = test: Fungicidal activity against Magnaporthe oryzae assessed as mycelial growth inhibition after 7 days; type: functional, organism-based, Pyricularia oryzae; outline: as §1

Row | Compound | IC50 (Rhizoctonia solani) | MIC (Blumeria hordei) | IC50 (Pyricularia grisea)
1 | C[Si](C)(C)CCC(O)(Cn1cncn1)c1ccc(Br)cc1 (configuration not stated) | > 1 ppm | 3 µg/mL (≈ 8.14 µM) | > 10 ppm
2 | COc1ccc(C(O)(CC[Si](C)(C)C)Cn2cncn2)cc1 (configuration not stated) | > 1 ppm | > 3 µg/mL | > 10 ppm
3 | C[Si](C)(C)CCC(O)(Cn1cncn1)c1ccc(Cl)cc1Cl (configuration not stated) | 0.05 ppm | 0.3 µg/mL (≈ 0.837 µM) | 2.57 ppm
4 | C[Si](C)(C)CCC(O)(Cn1cncn1)c1ccc(F)cc1F (configuration not stated) | 0.12 ppm | 0.3 µg/mL (≈ 0.922 µM) | 3.1 ppm
5 | Cc1ccc(C(O)(CC[Si](C)(C)C)Cn2cncn2)cc1 (configuration not stated) | > 1 ppm | > 3 µg/mL | > 10 ppm
6 | C[Si](C)(C)CCCC(O)(Cn1cncn1)c1ccc(Cl)cc1 (configuration not stated) | 0.61 ppm | 1 µg/mL (≈ 2.96 µM) | > 3 ppm
7 | C[Si](C)(C)CCCC(O)(Cn1cncn1)c1ccc(F)cc1F (configuration not stated) | 0.01 ppm | 1 µg/mL (≈ 2.95 µM) | 0.89 ppm
8 | C[Si](C)(C)CCC(O)(Cn1cncn1)c1ccc(F)cc1 (configuration not stated) | > 1 ppm | 3 µg/mL (≈ 9.76 µM) | 10 ppm
9 | C[Si](C)(C)CCCC(O)(Cn1cncn1)c1ccc(Cl)c(Cl)c1 (configuration not stated) | 1.94 ppm | > 3 µg/mL | > 10 ppm
10 | C[Si](C)(C)CC(O)(Cn1cncn1)c1ccc(F)cc1 (configuration not stated) [SIMECONAZOLE] | 0.04 ppm | 0.3 µg/mL (≈ 1.02 µM) | 1.09 ppm
11 | C[Si](C)(C)CCC(O)(Cn1cncn1)c1ccccc1 (configuration not stated) | > 1 ppm | 3 µg/mL (≈ 10.4 µM) | > 10 ppm
12 | C[Si](C)(C)CCCC(O)(Cn1cncn1)c1ccccc1 (configuration not stated) | > 1 ppm | 3 µg/mL (≈ 9.89 µM) | > 10 ppm
13 | C[Si](C)(C)CCC(O)(Cn1cncn1)c1ccc(Cl)cc1 (configuration not stated) | > 1 ppm | 3 µg/mL (≈ 9.26 µM) | > 10 ppm
14 | C[Si](C)(C)CCCC(O)(Cn1cncn1)c1ccc(F)cc1 (configuration not stated) | 0.42 ppm | 3 µg/mL (≈ 9.33 µM) | > 3 ppm

Source: ChEMBL document CHEMBL3045336, “Synthesis of 1-triazolyl-4-trimethylsilyl-2-butanol and 1-triazolyl-5-trimethylsilyl-2-pentanol derivatives and an investigation of their fungicidal activities” (Chem Pharm Bull (Tokyo), 2003)
